Our source for the IC50 values is ChEMBL document CHEMBL3596186, “Synthesis and biological evaluation of diarylthiazole derivatives as antimitotic and antivascular agents with potent antitumor activity” (Bioorg Med Chem, 2015).

pIC50: −log10 of the molar value.

In general, pIC50 refers to the negative decadic logarithm of the IC50, by convention in mol/L.

Common to all, as to format: functional, cell-based
For one experiment, the system named is HepG2. The experiment is described as follows: Antiproliferative activity against human HepG2 cells after 48 hrs by MTT assay. To be noted: HepG2, 48 h. In outline:
(§1)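 HCT116, HepG2, SMMC-7721, SK-OV-3 and A2780s grown in DMEM; A549 and MCF-7 in RPMI-1640; all with 10% FBS and penicillin/streptomycin at 37 °C, 5% CO2. Log-phase cells at 40,000-50,000 cells/mL treated with graded concentrations for 48 h. MTT 3 h, DMSO solubilization, A570. IC50 from percent growth versus untreated control; mean ± SEM of ≥3 independent dose-response experiments.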
(In general: Tetrazolium dyes change colour on reduction, which living cells bring about.)

The nature of experiment [1]: Antiproliferative activity against human […] cells after 48 hrs by MTT assay. In outline:
as §1

For the next experiment, the system named is SK-OV-3. The experiment is described as follows: Antiproliferative activity against human SKOV3 cells after 48 hrs by MTT assay. To be noted: SK-OV-3, 48 h. In outline:
as §1

A further experiment relates to HCT-116. The experiment is described as follows: Antiproliferative activity against human HCT116 cells after 48 hrs by MTT assay. The conditions noted are these: HCT-116, 48 h. In outline:
as §1

A short description of experiment [2]: Antiproliferative activity against human A2780S cells after 48 hrs by MTT assay. To be noted: A2780, 48 h. In outline: as §1

Turning to `CCOc1ccc(-c2nc(N(CC)CC)sc2-c2cc(OC)c(OC)c(OC)c2)cc1`, the pIC50 (in the experiment on HepG2; in experiment [1]; with SK-OV-3; in the experiment on HCT-116; in experiment [2]) was under 5.30 throughout.
Turning to `C=CCN(CC=C)c1nc(-c2ccc(OCC)cc2)c(-c2cc(OC)c(OC)c(OC)c2)s1`, the pIC50 (with HepG2; in experiment [1]; in the experiment with SK-OV-3; in the experiment with HCT-116; in experiment [2]) was under 5.30 throughout.
In the case of `CCOc1ccc(-c2nc(NS(=O)(=O)c3ccsc3Cl)sc2-c2cc(OC)c(OC)c(OC)c2)cc1`, the pIC50 (in the experiment with HepG2; in experiment [1]; in the experiment on SK-OV-3; in the experiment with HCT-116; in experiment [2]) was under 5.30 in each case.
Regarding `CCOc1ccc(-c2nc(NC(=O)C(C)C)sc2-c2cc(OC)c(OC)c(OC)c2)cc1`, the pIC50 was 6.75 with HepG2; 7.19 in experiment [1]; 7.07 in the experiment with SK-OV-3; 7.65 in the experiment with HCT-116; 7.65 in experiment [2].
On to `CCOc1ccc(-c2nc(NS(=O)(=O)c3ccc(Br)cc3C(F)(F)F)sc2-c2cc(OC)c(OC)c(OC)c2)cc1`, for which the pIC50 (in the experiment on HepG2; in experiment [1]; with SK-OV-3; in the experiment on HCT-116; in experiment [2]) was under 5.30 each time.
On to `CCOc1ccc(-c2nc(NC(C)=O)sc2-c2cc(OC)c(OC)c(OC)c2)cc1`, for which the pIC50 with HepG2 is 7.22; in experiment [1] it was 7.89; in the experiment on SK-OV-3, 6.78; in the experiment on HCT-116, 7.99; in experiment [2] it was 7.99.
For the compound `CCOc1ccc(-c2nc(N(C)C)sc2-c2cc(OC)c(OC)c(OC)c2)cc1`, the pIC50 (in the experiment on HepG2; in experiment [1]; with SK-OV-3; in the experiment with HCT-116; in experiment [2]) was under 5.30 each time.
On to `CCOc1ccc(-c2nc(NS(=O)(=O)c3ccc(OC)c(F)c3)sc2-c2cc(OC)c(OC)c(OC)c2)cc1`, for which the pIC50 (with HepG2; in experiment [1]; in the experiment with SK-OV-3; with HCT-116; in experiment [2]) was under 5.30 each time.
For the compound `CCOc1ccc(-c2sc(N)nc2-c2cc(OC)c(OC)c(OC)c2)cc1`, the pIC50 in the experiment with HepG2 was 8.08; in experiment [1] it was 8.00; with SK-OV-3, 8.08; with HCT-116, 8.04; in experiment [2] it was 8.07.
As to `CCOc1ccc(-c2nc(NS(=O)(=O)c3ccc(C)c(C)c3)sc2-c2cc(OC)c(OC)c(OC)c2)cc1`, the pIC50 (in the experiment with HepG2; in experiment [1]; in the experiment with SK-OV-3; in the experiment on HCT-116; in experiment [2]) was under 5.30 in each case.
For `COc1ccc(-c2nc(N)sc2-c2cc(OC)c(OC)c(OC)c2)cc1`, the pIC50 was 7.30 with HepG2; 8.05 in experiment [1]; 6.96 in the experiment on SK-OV-3; 7.03 in the experiment with HCT-116; 7.85 in experiment [2].
The corresponding values for `CCCN(CCC)c1nc(-c2ccc(OCC)cc2)c(-c2cc(OC)c(OC)c(OC)c2)s1` are under 5.30, under 5.30, under 5.30, under 5.30 and under 5.30.
In the same order, the values of `CCOC(=O)c1nc(-c2ccc(OCC)cc2)c(-c2cc(OC)c(OC)c(OC)c2)s1` are under 5.30, under 5.30, under 5.30, under 5.30 and under 5.30.
The corresponding values for `CCOc1ccc(-c2nc(C(OCC)OCC)sc2-c2cc(OC)c(OC)c(OC)c2)cc1` are under 5.30, under 5.30, under 5.30, under 5.30 and under 5.30.
Regarding `CCOc1ccc(-c2nc(C(C)(C)C)sc2-c2cc(OC)c(OC)c(OC)c2)cc1`, the pIC50 (with HepG2; in experiment [1]; in the experiment on SK-OV-3; with HCT-116; in experiment [2]) was under 5.30 each time.
